Holding throughout (format): functional
Assay [1] in a line: Percentage inhibition against platelet activating factor (2 ng/mL) induced platelet aggregatory activity.
Assay [2] is described as follows: Percentage inhibition against thrombin induced platelet aggregatory activity. The arrangement: concentration or dose not given beside the values.
Assay [3] in a line: In vitro inhibition of Arachidonic acid (100 uM) induced platelet aggregatory activity.
A short description of assay [4]: In vitro inhibition of Collagen (10 ug/mL) induced platelet aggregatory activity. Put shortly: (§1)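 Platelets were preincubated with test agent or vehicle (DMSO 0.5%) at 37 °C for 3 min before the inducer was added, and aggregation was then followed. Aspirin served as the positive control. IC50 values are reported as means ± SE (n=3).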
Assay [5] is described as follows: Percentage inhibition against Platelet activating factor (2 ng/mL) induced platelet aggregatory activity.
Assay [6] in a line: In vitro inhibition of Collagen (10 ug/mL) induced platelet aggregatory activity.
The nature of assay [7]: Inhibitory concentration required against Arachidonic acid (100 uM) induced platelet aggregatory activity. Put shortly: as §1

With `COc1cc2ccnc(C(=O)c3ccc(Br)cc3)c2cc1OC`, the Inhibition in assay [1] is 44%; in assay [2], 5%; in assay [3] it was 22%; in assay [4], 36%.
On to `COc1cc2ccnc(C(=O)c3ccccc3Cl)c2cc1OC`, for which the IC50 in assay [5] is 82 µM; in assay [6], 52.1 µM; in assay [7], 77.1 µM. Further, in assay [2], the Inhibition stood at 30%.
Regarding `COc1cc2c(cc1OC)C(C(=O)c1ccccc1OC)=NCC2`, the Inhibition in assay [1] is given as 26%; in assay [2], 8%; in assay [3], 21%; in assay [4], 18%.
As to `COc1cc2ccnc(Cc3ccccc3Br)c2cc1OC`, the Inhibition in assay [1] amounted to 8%; in assay [2] it was 7%; in assay [3], 46%. Besides, the IC50 in assay [6] came out at 99.2 µM.
`COc1cc2c(cc1OC)C(C(=O)c1ccc(Br)cc1)=NCC2`: the Inhibition is on record as 10% in assay [1], 4% in assay [2], 6% in assay [3] and 20% in assay [4].
On to `COc1cc2ccnc(Cc3ccc(Cl)cc3)c2cc1OC`, for which the results for the Inhibition in assay [1] and in assay [2] were 26% and 28%, respectively. Further, the IC50 is 32.7 µM in assay [6] and 51.3 µM in assay [7].
For `COc1cc2ccnc(Cc3ccc(Br)cc3)c2cc1OC` the same measures were 8%, 11%, 55.6 µM and 94 µM.
Consider `COc1ccc(C(O)c2nccc3cc(OC)c(OC)cc23)cc1` (stereo unspecified), for which the Inhibition came out at 18% in assay [1], 9% in assay [2] and 44% in assay [3]. In addition, in assay [6], the midpoint of inhibition, the IC50, lay at 58.9 µM.
Regarding `COc1cc2ccnc(C(=O)c3ccc(Cl)cc3)c2cc1OC`, the Inhibition in assay [2] is on record as 9%; in assay [3], 11%. In assay [6], this compound returned an IC50 of 89.2 µM.
In the case of `COc1cc2ccnc(C(=O)c3ccccc3Br)c2cc1OC`, the results for the Inhibition in assay [1], in assay [2] and in assay [3] were 25%, 6% and 49%, respectively. This compound also returned an IC50 in assay [6] of 77.3 µM.
For `COc1ccccc1Cc1nccc2cc(OC)c(OC)cc12`, the values for the Inhibition in assay [1] and in assay [2] were 20% and 8%, respectively. Also, the IC50 in assay [6] amounted to 51.2 µM; in assay [7], 66.2 µM.
Turning to `COc1ccc(C(=O)C2=NCCc3cc(OC)c(OC)cc32)cc1`, the Inhibition in assay [1] came out at 41%; in assay [2] it was 10%; in assay [3], 19%. The compound further returned an IC50 in assay [6] of 87 µM.
Take `COc1cc2c(cc1OC)C(C(=O)c1cccc(Cl)c1)=NCC2`: the Inhibition is on record as 32% in assay [1], 3% in assay [2], 25% in assay [3] and 35% in assay [4].
For the compound `COc1ccc(C(=O)c2nccc3cc(OC)c(OC)cc23)cc1`, the IC50 in assay [5] came out at 64.7 µM; in assay [6] it was 97 µM. For the same compound, the Inhibition stood at 4% in assay [2] and 20% in assay [3].
With `COc1cccc(C(=O)c2nccc3cc(OC)c(OC)cc23)c1`, the IC50 in assay [5] was 73 µM; in assay [6] it was 39.1 µM; in assay [7], 37.7 µM. The compound also displayed an Inhibition in assay [2] of 46%.
For the compound `COc1cc2c(cc1OC)C(C(=O)c1ccc(Cl)cc1)=NCC2`, the Inhibition in assay [1] was determined as 22%; in assay [2], 18%; in assay [3] it was 48%. The compound also gave an IC50 in assay [6] of 66.1 µM.
Take `COc1ccc(Cc2nccc3cc(OC)c(OC)cc23)cc1`: the values for the Inhibition in assay [1] and in assay [2] were 52% and 26%, respectively. In addition, the IC50 in assay [6] was found to be 36.7 µM; in assay [7] it was 59.2 µM.
With `COc1cc2ccnc(C(=O)c3ccccc3OC)c2cc1OC`, the Inhibition was found to be 35% in assay [1], 1% in assay [2], 50% in assay [3] and 39% in assay [4].
On to `COc1cc2ccnc(Cc3cccc(Cl)c3)c2cc1OC`, for which the Inhibition came out at 11% in assay [1] and 18% in assay [2]. In addition, the IC50 in assay [6] was found to be 73.6 µM; in assay [7], 90.2 µM.
With `COc1cccc(Cc2nccc3cc(OC)c(OC)cc23)c1`, the Inhibition in assay [1] came to 12%; in assay [2], 5%; in assay [3], 39%; in assay [4], 46%.
For `COc1cccc(C(=O)C2=NCCc3cc(OC)c(OC)cc32)c1` the same measures were 15%, 14%, 48% and 31%.
For `COc1cc2c(cc1OC)C(C(=O)c1cccc(Br)c1)=NCC2`, the IC50 is 75.8 µM in assay [5] and 74.5 µM in assay [6]. Further, the Inhibition amounted to 4% in assay [2] and 23% in assay [3].
In the case of `COc1cc2ccnc(Cc3cccc(Br)c3)c2cc1OC`, the Inhibition in assay [1] amounted to 23%; in assay [2] it was 8%. For the same compound, the IC50 in assay [6] stood at 48.9 µM; in assay [7] it was 68.8 µM.
Turning to `COc1cc2ccnc(C(=O)c3cccc(Cl)c3)c2cc1OC`, the Inhibition came to 47% in assay [1], 4% in assay [2] and 35% in assay [3]. The compound further came in with an IC50 in assay [6] of 72.6 µM.
Take `COc1cc2ccnc(Cc3ccccc3Cl)c2cc1OC`: the Inhibition in assay [1] was determined as 13%; in assay [2], 8%; in assay [3], 34%. Besides, in assay [6], half-maximal inhibition (IC50) was put at 72.3 µM.
Take `COc1cc2ccnc(C(=O)c3cccc(Br)c3)c2cc1OC`: the IC50 in assay [5] was found to be 85 µM; in assay [6], 69 µM. The Inhibition in assay [2] was 5%; in assay [3], 35%.
For the compound `COc1cc2c(cc1OC)C(C(=O)c1ccccc1Cl)=NCC2`, the Inhibition amounted to 20% in assay [1], 9% in assay [2] and 27% in assay [3]. The same compound gave an IC50 in assay [6] of 88.1 µM.
With `CC(=O)Oc1ccccc1C(=O)O` [ASPIRIN], the Inhibition in assay [1] is given as 2%; in assay [2] it was 81%. For the same compound, the values for the IC50 in assay [6] and in assay [7] were 34.9 µM and 34.6 µM, respectively.

The values above are taken from ChEMBL document CHEMBL1146621, “Antiplatelet activity of benzylisoquinoline derivatives oxidized by cerium(IV) ammonium nitrate” (Bioorg Med Chem Lett, 2003).
